Tests used:
[1] = target: T1, Amyloid-beta precursor protein (Homo sapiens, UniProt P05067); assay: Inhibition of human biotinylated amyloid beta (1 to 42) oligomerization assessed as decrease in oligomer abundance measured after 1 hr by ELISA
[2] = target: T1, Amyloid-beta precursor protein; assay: Inhibition of human amyloid beta (1 to 40) fibrillization at 20 uM measured every 15 mins for 100 hrs by Thioflavin-T fluorescence assay relative to control
In short: (§1)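 Aβ40 monomerized in HFIP (1 mg/mL), dried under argon, diluted to 20 μM final in 20 mM Tris, 8 μM ThT, 0.3 M NaCl, pH 7.4. Compounds added in DMSO, triplicate; DMSO-only control taken as 100% aggregation. ThT fluorescence (ex 450/em 482 nm) read every 15 min for ~100 h; percent inhibition versus control, averaged over three independent samples.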

[3] = target: T1, Amyloid-beta precursor protein; assay: Inhibition of human amyloid beta (1 to 40) fibrillization at 100 uM measured every 15 mins for 100 hrs by Thioflavin-T fluorescence assay relative to control; in short: as §1

T1 sequence (P05067 whole entry): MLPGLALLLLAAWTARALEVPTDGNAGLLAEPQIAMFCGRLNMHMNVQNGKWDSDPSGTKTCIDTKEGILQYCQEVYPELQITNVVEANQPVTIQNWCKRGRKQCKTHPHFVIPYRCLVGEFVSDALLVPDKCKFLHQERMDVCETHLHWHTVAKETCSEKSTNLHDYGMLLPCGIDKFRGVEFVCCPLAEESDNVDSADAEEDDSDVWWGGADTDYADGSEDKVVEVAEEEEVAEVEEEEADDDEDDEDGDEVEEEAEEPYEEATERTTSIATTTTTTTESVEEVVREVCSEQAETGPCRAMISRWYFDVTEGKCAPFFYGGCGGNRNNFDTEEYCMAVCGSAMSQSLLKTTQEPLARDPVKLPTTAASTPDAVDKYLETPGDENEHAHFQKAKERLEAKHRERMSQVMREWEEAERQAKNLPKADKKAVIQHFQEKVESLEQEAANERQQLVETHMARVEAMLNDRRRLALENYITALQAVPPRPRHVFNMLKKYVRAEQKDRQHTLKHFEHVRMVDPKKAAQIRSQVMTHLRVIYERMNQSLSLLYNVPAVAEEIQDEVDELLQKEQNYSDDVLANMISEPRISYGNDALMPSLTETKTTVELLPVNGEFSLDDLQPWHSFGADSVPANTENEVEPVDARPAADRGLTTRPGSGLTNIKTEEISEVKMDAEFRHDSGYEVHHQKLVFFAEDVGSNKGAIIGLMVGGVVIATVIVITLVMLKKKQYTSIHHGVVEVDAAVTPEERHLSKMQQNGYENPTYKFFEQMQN

Row | SMILES | IC50 ([1]; read-out: IC50) | inhibition [2] | inhibition [3] | IC50 [1]
1 | COc1cc(/C=C/C(=O)NCCC(=O)NCCOc2ccccc2)ccc1OCc1ccccc1 | 17.9 µM |  |  | 
2 | COc1ccc(CNC(=O)CCNC(=O)/C=C/c2ccc(OCc3ccccc3)c(OC)c2)cc1 | 54.2 µM |  |  | 
3 | CCCN(CCC)C(=O)/C=C/c1ccc(OCc2cc(F)cc(F)c2)c(OC)c1 |  |  |  | Not Active
4 | COc1cc(/C=C/C(=O)NCCOc2ccccc2)ccc1OCc1ccccc1 |  |  |  | Not Active
5 | COc1cc(/C=C/C(=O)NCCC(=O)NCc2ccccc2)ccc1OCc1ccccc1 | 81.6 µM |  |  | 
6 | COc1cc(/C=C/C(=O)O)ccc1O [FERULATE] | 226 µM | 9.75% | 36.8% | 
7 | CCCN(CCC)C(=O)/C=C/c1ccc(OCCCOc2ccccc2)c(OC)c1 |  |  |  | Not Active
8 | CCN(CC)C(=O)CCc1ccc(OCc2ccccc2)c(OC)c1 | 34.9 µM |  | 6.49% | 
9 | CCCN(CCC)C(=O)/C=C/c1ccc(OC)c(OC)c1 | 45.3 µM |  |  | 
10 | CCN(CC)C(=O)/C=C/c1ccc(OCc2cccnc2)c(OC)c1 |  |  |  | Not Active
11 | CCCN(CCC)C(=O)/C=C/c1ccc(O)c(OC)c1 | 98.8 µM |  |  | 
12 | CCN(CC)C(=O)/C=C/c1ccc(O)c(OC)c1 | 205 µM |  |  | 
13 | COc1cc(-c2cncn2Cc2ccccc2)ccc1OCc1ccccc1 |  | 2.21% | 27.5% | Not Active
14 | CCN(CC)C(=O)/C=C/c1ccc(OS(=O)(=O)c2ccc(C)cc2)c(OC)c1 | 10.6 µM | 1.95% | 3.62% | 
15 | CCCN(CCC)C(=O)/C=C/c1ccc(OCc2cc(OC)cc(OC)c2)c(OC)c1 |  |  |  | Not Active
16 | COc1cc(-c2cncn2CCC(=O)NCCOc2ccccc2)ccc1OCc1ccccc1 | 7.76 µM | 5.98% | 13.8% | 
17 | CCN(CC)C(=O)/C=C/c1ccc(OCc2cscn2)c(OC)c1 |  |  |  | Not Active
18 | COc1cc(/C=C/C(=O)N2CCC[C@@H]2C(=O)NCCOc2ccccc2)ccc1OCc1ccccc1 | 16.8 µM |  |  | 
19 | CCN(CC)C(=O)/C=C/c1ccc(O)c(O)c1 | 119 µM | 73.1% | 91.9% | 
20 | COc1cc(/C=C/C(=O)N2CCC[C@H]2C(=O)NCCOc2ccccc2)ccc1OCc1ccccc1 | 8.59 µM |  |  | 
21 | COc1cc(-c2cncn2CCC(=O)NCCc2ccccc2)ccc1OCc1ccccc1 | 9.91 µM |  | 0% | 
22 | COc1cc([C@H]2C[C@@H]2C(=O)N(C)C)ccc1OCc1ccccc1 | 45.8 µM |  | 8.81% | 

The remaining lines, values ahead:

Row | IC50 ([1]; read-out: IC50) | inhibition [2] | inhibition [3] | IC50 [1] | SMILES
23 |  | 0% | 44.1% | Not Active | COc1cc(/C=C/C(O)C(F)(F)F)ccc1OCc1ccccc1 (stereo not given)
24 | 27.9 µM | 7.28% | 13.4% |  | COc1cc(/C=C/C(=O)N2CCCCC2)ccc1OCc1ccccc1
25 |  |  | 9.56% | Not Active | COc1cc(/C=C/c2nnn[nH]2)ccc1OCc1ccccc1
26 | 8.17 µM |  |  |  | COc1cc(/C=C/C(=O)NCCC(=O)N2CCCCC2)ccc1OCc1ccccc1
27 |  |  |  | Not Active | COc1cc(/C=C/C(=O)NCc2ccccc2)ccc1OCc1ccccc1
28 | 3.61 µM |  |  |  | COc1cc(/C=C/C(=O)N2CC(C(=O)NCc3ccco3)C2)ccc1OCc1ccccc1
29 | 39.3 µM |  | 0% |  | CCN(CC)C(=O)/C=C/c1ccc(OCc2ccccc2)c(OC)c1
30 | 78.1 µM |  |  |  | COc1cc(/C=C/C(=O)N2CCOCC2)ccc1OCc1ccccc1
31 | 17.8 µM |  |  |  | COc1cc(/C=C/C(=O)N2CCC[C@@H]2C(=O)NCc2ccccc2)ccc1OCc1ccccc1
32 | 10.6 µM | 0.29% | 22.3% |  | COc1cc(/C=C/CN2CCCCC2)ccc1OCc1ccccc1
33 | 98.5 µM |  | 0% |  | COc1cc(/C=C/C(=O)Nc2nnn[nH]2)ccc1OCc1ccccc1
34 | 3.13 µM | 14.8% | 48.2% |  | COc1cc(/C=C/C(=O)N2CC(C(=O)NCc3ccccc3)C2)ccc1OCc1ccccc1
35 | 4.78 µM |  |  |  | COc1ccc(CNC(=O)C2CN(C(=O)/C=C/c3ccc(OCc4ccccc4)c(OC)c3)C2)cc1
36 | 79.9 µM |  |  |  | COc1cc(/C=C/C(=O)N(C)OC)ccc1OCc1ccccc1
37 | 1.8 µM | 5.5% | 20.6% |  | COc1cc(/C=C/C(=O)N2CC(C(=O)NCCOc3ccccc3)C2)ccc1OCc1ccccc1
38 | 12.8 µM |  |  |  | CCN(CC)C(=O)C1CN(C(=O)/C=C/c2ccc(OCc3ccccc3)c(OC)c2)C1

Row | IC50 ([1]; read-out: IC50) | inhibition [2] | inhibition [3] | IC50 [1] | SMILES
39 | 21.8 µM |  |  |  | COc1cc(/C=C/C(=O)N2CC(C(=O)N3CC(F)(F)C3)C2)ccc1OCc1ccccc1
40 | 17.1 µM |  |  |  | COc1cc(/C=C/C(=O)N2CCC[C@H]2C(=O)N2CCCCC2)ccc1OCc1ccccc1
41 | 19.2 µM |  |  |  | COc1ccc(CNC(=O)[C@@H]2CCCN2C(=O)/C=C/c2ccc(OCc3ccccc3)c(OC)c2)cc1
42 | 18.7 µM |  |  |  | COc1cc(/C=C/C(=O)N2CCC[C@H]2C(=O)NCc2ccccc2)ccc1OCc1ccccc1
43 | 24.6 µM |  | 0% |  | COc1cc(/C=C/C(=O)N(C)C)ccc1OCc1ccccc1
44 |  |  |  | Not Active | COc1cc(/C=C/C(=O)NCc2ccco2)ccc1OCc1ccccc1
45 | 65.1 µM |  |  |  | COc1cc(/C=C/C(=O)N2CCCC2)ccc1OCc1ccccc1
46 |  |  |  | Not Active | COc1cc(/C=C/c2cnco2)ccc1OCc1ccccc1
47 | 3.65 µM |  |  |  | COc1cc(/C=C/C(=O)N2CC(C(=O)NCc3ccc(F)cc3)C2)ccc1OCc1ccccc1
48 | 18.7 µM | 0% | 13.3% |  | COc1cc([C@H]2C[C@@H]2C(=O)N2CCCCC2)ccc1OCc1ccccc1
49 | 35.7 µM |  |  |  | COc1cc(/C=C/C(=O)N2CC(C(=O)N3CCOCC3)C2)ccc1OCc1ccccc1
50 |  |  |  | Not Active | COc1cc(/C=C/C(=O)N2CCN(c3ccccc3)CC2)ccc1OCc1ccccc1
51 | 10.6 µM |  |  |  | COc1cc(/C=C/C(=O)N2CC(C(=O)N3CCCCC3)C2)ccc1OCc1ccccc1
52 | 107 µM |  |  |  | COc1cc(/C=C/C(=O)N2CC(F)(F)C2)ccc1OCc1ccccc1
53 |  |  |  | Not Active | CCN(CC)C(=S)/C=C/c1ccc(OCc2ccccc2)c(OC)c1
54 | 12.4 µM | 9.35% | 17% |  | CCCN(CCC)C(=O)/C=C/c1ccc(OCc2ccccc2)c(OC)c1

Reference: ChEMBL document CHEMBL4811311, “Ferulic acid amide derivatives with varying inhibition of amyloid-β oligomerization and fibrillization” (Bioorg Med Chem, 2021)
